Laboratory results taken from ChEMBL document CHEMBL1123326, “Sequentially labile water-soluble prodrugs of alprazolam” (J Med Chem, 1986).

Columns and labels:
[1] = target: T1, GABA-A receptor; anion channel (Mus musculus) (UniProt Q8BHJ7+P26048+Q8QZW7+P50571+Q9R0Y8+P22723+A2AMW3+P62812+Q9JLF1+P26049+P22933+Q9D6F4+P63080+P27681+P16305); assay: Ex vivo displacement of [3H]flunitrazepam from mouse GABA-A benzodiazepine receptor at 10 uM/kg iv dose; type: organism-based
Procedure, shortened: (§1)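 Mice dosed iv by tail vein (drugs in 0.9% NaCl, or 2% ethanol for parent; controls given vehicle); decapitated 30 min later (dose-response) or at 1, 3, 10, 30, 60 min (time course). Brain minus cerebellum homogenized in 50 vol 0.05 M Tris pH 7.4, 4 °C; incubated with ~0.77 nM [3H]flunitrazepam final, 30 min, 25 °C; GF/B filtration, scintillation counting. Mean of four measurements.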

[2] = target: T1, GABA-A receptor; anion channel (Mus musculus); assay: Ex vivo displacement of [3H]flunitrazepam from mouse GABA-A benzodiazepine receptor at 1 uM/kg iv dose; type: organism-based; procedure, shortened: as §1
[3] = target: T1, GABA-A receptor; anion channel (Mus musculus); assay: Ex vivo displacement of [3H]flunitrazepam from mouse GABA-A benzodiazepine receptor at 30 uM/kg iv dose (Range 5-10%); type: organism-based; procedure, shortened: as §1
[4] = target: T1, GABA-A receptor; anion channel (Mus musculus); assay: Ex vivo displacement of [3H]flunitrazepam from mouse GABA-A benzodiazepine receptor at 3 uM/kg iv dose; type: organism-based; procedure, shortened: as §1
[5] = Half-life period at 37 degrees C; type: ADME
[6] = target: T1, GABA-A receptor; anion channel (Mus musculus); assay: Ex vivo inhibition of [3H]flunitrazepam binding to mouse GABA-A benzodiazepine receptor; type: functional; procedure, shortened: as §1

Compound	Control [1]	Control [2]	Control [3]	Control [4]	half-life [5]	ED50 [6]
Cc1nnc(CNC(=O)C(N)CC(C)C)n1-c1ccc(Cl)cc1C(=O)c1ccccc1 (configuration not stated)	25%	82%	10%	60%	1 h	6 µmol/kg
Cc1nnc(CNC(=O)CN)n1-c1ccc(Cl)cc1C(=O)c1ccccc1	3%	65%		50%	4.33 h	9 µmol/kg
Cc1nnc2n1-c1ccc(Cl)cc1C(c1ccccc1)=NC2						2.9 µmol/kg
Cc1nnc(CNC(=O)CCCN)n1-c1ccc(Cl)cc1C(=O)c1ccccc1	20%	80%	10%	51%		320 µmol/kg
